Not all results are given here.
Apaf1 activ: activators of human Apaf-1 apoptosome. AID 489031. Apaf-1 apoptosome caspase-3 activation, DEVD-Rh110 fluorescence; active compounds read low. activity change, negative = activation, % at 20 µM. 330,000 tested, 0.31% active;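 active = activity change at or below -40% at 20 µM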
Target sequence (O14727 whole entry, looked up): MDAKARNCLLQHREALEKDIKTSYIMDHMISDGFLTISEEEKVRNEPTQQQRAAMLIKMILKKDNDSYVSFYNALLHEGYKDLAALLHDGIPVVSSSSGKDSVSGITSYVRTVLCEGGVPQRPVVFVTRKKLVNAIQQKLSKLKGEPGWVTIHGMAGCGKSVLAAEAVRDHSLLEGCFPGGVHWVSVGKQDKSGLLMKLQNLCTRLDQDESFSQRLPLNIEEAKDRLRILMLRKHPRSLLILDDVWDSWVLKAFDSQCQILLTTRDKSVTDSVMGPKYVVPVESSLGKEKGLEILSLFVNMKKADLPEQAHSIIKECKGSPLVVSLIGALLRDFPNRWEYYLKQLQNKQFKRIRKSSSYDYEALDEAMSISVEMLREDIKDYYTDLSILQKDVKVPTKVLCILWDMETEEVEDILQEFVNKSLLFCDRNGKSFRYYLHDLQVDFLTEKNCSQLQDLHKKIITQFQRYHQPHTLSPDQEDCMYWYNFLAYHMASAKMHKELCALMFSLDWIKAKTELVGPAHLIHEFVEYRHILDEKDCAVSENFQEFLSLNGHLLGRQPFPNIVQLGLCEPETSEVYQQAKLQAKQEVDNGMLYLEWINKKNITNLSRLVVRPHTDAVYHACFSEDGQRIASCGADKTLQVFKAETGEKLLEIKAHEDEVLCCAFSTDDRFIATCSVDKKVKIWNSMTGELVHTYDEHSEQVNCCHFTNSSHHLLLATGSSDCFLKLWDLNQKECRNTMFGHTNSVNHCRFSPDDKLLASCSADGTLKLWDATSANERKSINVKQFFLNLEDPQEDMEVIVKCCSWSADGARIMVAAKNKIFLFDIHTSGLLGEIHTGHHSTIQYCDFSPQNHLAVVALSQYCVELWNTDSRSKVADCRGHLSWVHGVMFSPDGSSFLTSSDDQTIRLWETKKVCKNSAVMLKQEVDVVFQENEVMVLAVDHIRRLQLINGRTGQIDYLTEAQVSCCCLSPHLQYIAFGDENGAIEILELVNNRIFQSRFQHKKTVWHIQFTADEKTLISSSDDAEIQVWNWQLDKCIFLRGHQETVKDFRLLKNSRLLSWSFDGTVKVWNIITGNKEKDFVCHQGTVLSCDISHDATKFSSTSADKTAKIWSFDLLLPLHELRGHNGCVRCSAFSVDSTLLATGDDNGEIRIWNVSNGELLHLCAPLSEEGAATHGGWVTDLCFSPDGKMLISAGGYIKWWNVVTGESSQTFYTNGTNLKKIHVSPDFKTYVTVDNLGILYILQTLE
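System: Reconstituted apoptosome of Apaf-1, cytochrome c, caspase-9, procaspase-3 | Reagent: dATP, cytochrome c, and (Z-DEVD)2-Rh110 caspase-3 substrate | Times: 30 min compound preincubation and 50 min reaction, both room temperature | Detection: Caspase-3-released Rh110 fluorescence, 540 nm emission, 480 nm excitation | Measure: Caspase-3 activity via Apaf-1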
Rh110 interf act: interferes with Rh110 fluorescence, flagging false Apaf-1 activators; shares compounds with Apaf1 activ; Rh110 fluorescence interference, quenched caspase reaction, Ex480/Em540; fluorescence interference (activity change), % at 20 µM, hits read low; 980 tested, under 10 active; AID 504616;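 active = mean activity change at or below -40% when tested at 20 µM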
Apaf-1 act conf2: confirmation of human Apaf-1 activators | 980 tested, 5% active | activity change, negative = activation, % at 20 µM | reconstituted apoptosome caspase-3 activity, DEVD-Rh110 fluorescence; active compounds read low | shares compounds with Apaf1 activ;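 active = mean activity change at or below -40%, meaning activation of 40% or more, at 20 µM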
Each line names hits and unclear results; the compound was inactive in the other large screens (follow-up assays come after a bar, where shown).

CS(=O)(=O)N(CC(=O)N1CCN(c2ccccc2)CC1)c1ccccc1Cl	Apaf1 activ -164 | Rh110 interf act inactive | Apaf-1 act conf2 inactive
CC(C)=CCC/C(C)=C/CNC(=O)C[C@H]1C[C@H](C(=O)N2CCOCC2)[C@@]2(C)c3[nH]c4ccc(Cl)cc4c3CCN2C1=O	none
CC1(C)S/C(=N/N=C/c2ccco2)NC1=O	Apaf1 activ -61 | Rh110 interf act inactive | Apaf-1 act conf2 inactive
N#Cc1cccc(S(=O)(=O)N2CCN(c3ccnc4cc(Cl)ccc34)CC2)c1	Apaf1 activ -134.8 | Rh110 interf act inactive | Apaf-1 act conf2 inactive
COCCCNC(=O)c1c(N)n(-c2cccc(S(N)(=O)=O)c2)c2nc3ccccc3nc12	none
Cc1ccc(C=Nc2ccc(N(C)C)cc2)o1	none
O=C1C(Nc2cccc(O)c2)=C(N2CCCCC2)C(=O)c2ccccc21	none
NC(=NCCc1c[nH]c2ccccc12)NS(=O)(=O)c1ccc(F)cc1	Apaf1 activ -46 | Rh110 interf act inactive | Apaf-1 act conf2 inactive
O=C(CN1CCc2cc3c(cc2C1)OCCCO3)Nc1cccc([N+](=O)[O-])c1	none
CCN(Cc1ccccc1)S(=O)(=O)c1ccc(C(=O)N(CCCN(C)C)c2nc3cc(C)cc(C)c3s2)cc1	none
CC1(C)CC(=O)c2c(-c3cccnc3)n[nH]c2C1	none
COc1ccc(CC(=O)N(C)CC(=O)Nc2ccccc2Cl)cc1S(=O)(=O)N1CCOCC1	none
COc1ccc2oc(C)c(C(=O)Cn3ccnc3)c2c1	Apaf1 activ -246 | Rh110 interf act inactive | Apaf-1 act conf2 inactive
COC(=O)CCC(=O)OC1(C)C(=O)C=C2C=C(C3CC3)N(C3CCCC3)C=C2C1=O (stereo not given)	none
COc1ccc(CN2C(=O)Cc3c2nc(N)c2c(N)nc(N4CCCCC4)c(C#N)c32)cc1	none
O=C(Cn1cc(S(=O)(=O)Cc2ccccc2)c2ccccc21)N1CCOCC1	Apaf1 activ -233 | Rh110 interf act inactive | Apaf-1 act conf2 inactive
CCOC(=O)c1cnc2ccc(C)cc2c1Nc1ccc(N2CCOCC2)cc1	none
Nc1c(C(=O)NCC2CCCO2)c2nc3ccccc3nc2n1-c1ccccc1 (stereo not given)	none
COc1ccc2ccccc2c1C(O)c1nccn1C (stereo not given)	none
C#CCOCCOCCOCCNc1nc(N2CCN(C(=O)CCCCCCCCCCNC(=O)[C@H](CCCCN)n3cc(C[C@@H](C)CC)nn3)CC2)nc(N2CCN(C(=O)CCCCCCCCCCNC(=O)[C@H](CCCN=C(N)N)n3cc(C[C@@H](C)CC)nn3)CC2)n1	none
CCOC(=O)N1CCN(C2=C(NS(=O)(=O)c3ccc(NC(C)=O)cc3)C(=O)c3ccccc3C2=O)CC1	none
COc1cc(/C=N/N=C2/C(=O)Nc3ccccc32)ccc1O	Apaf1 activ -445 | Rh110 interf act inactive | Apaf-1 act conf2 inactive
Cn1c(NC(=O)c2ccc(Cl)s2)cc(=O)n(C)c1=O	none
Nc1ccc2nn(-c3cccc4ccccc34)nc2c1	none
CC(=O)[C@@]1(O)CCC2C3C=CC4=CC(=O)CC[C@]4(C)C3CC[C@@]21C (stereo not given in full)	Apaf1 activ -287 | Rh110 interf act inactive | Apaf-1 act conf2 inactive
COCCNC(=O)c1c[nH]c2ccc(S(=O)(=O)N(C)c3ccc(C)c(C)c3)cc2c1=O	Apaf1 activ -68 | Rh110 interf act inactive | Apaf-1 act conf2 inactive
COc1cc(Cn2c(N)c(C#N)c3nc4ccccc4nc32)cc(OC)c1	none
CCOC(=O)C1=C(c2ccccc2)NC(N)=NC1c1ccc(OCc2ccc(C(=O)OC)cc2)cc1 (stereo not given)	none
CCCCc1nc(C(N)=O)c2[nH]c(=O)n(-c3ccc(OCC)cc3)c2n1	Apaf1 activ -157 | Rh110 interf act inactive | Apaf-1 act conf2 inactive
CC(=O)Nc1ccc(S(=O)(=O)NC2=C(N3CCN(C)CC3)C(=O)c3ccccc3C2=O)cc1	none
Cc1ccc(S(=O)(=O)NC(=O)Nc2ccccc2)cc1	Apaf1 activ -529 | Rh110 interf act inactive | Apaf-1 act conf2 inactive
CCCCCCCc1ccc(C2NC(=S)NC3=C2C(=O)c2ccccc23)cc1 (stereo not given)	none
COc1ccccc1NC1=C(N2CCCCC2)C(=O)c2ccccc2C1=O	none
Cc1ccc(S(=O)(=O)N2CCN(c3ccc([N+](=O)[O-])c4cccnc34)CC2)cc1	none
CC1=CC(=Nc2c(C)n(C)n(-c3ccccc3)c2=O)C=CC1=O	none
COc1ccc(C(CNC(=O)C2CC(=O)N(Cc3ccccc3)C2)N2CCCC2)cc1 (stereo not given)	none
Cc1c(C(=O)Nc2ccc(S(=O)(=O)N(C)C3CCN(C)CC3)cc2)oc2ccccc12	none
O=C(c1ccccc1)c1ccc(OCC(O)CNC2CCCc3ccccc32)cc1 (stereo not given)	none
Cc1nn(CC(=O)N2CCc3ccccc32)c(C)c1S(=O)(=O)NC(C)(C)C	Apaf1 activ -57 | Rh110 interf act inactive | Apaf-1 act conf2 inactive
C#CCOCCOCCOCCNc1nc(N2CCN(C(=O)CCCCCCCCCCNC(=O)[C@@H](CCSC)n3cc(CCO)nn3)CC2)nc(N2CCN(C(=O)CCCCCCCCCCNC(=O)[C@H](CCC(=O)O)n3cc(CCCCCN)nn3)CC2)n1	none
C#CCOCCOCCOCCNc1nc(N2CCN(C(=O)CCCCCCCCCCNC(=O)Cn3cc(CCCCCN)nn3)CC2)nc(N2CCN(C(=O)CCCCCCCCCCNC(=O)Cn3cc(C[C@@H](C)O)nn3)CC2)n1	none
Cc1[nH]n(-c2ccccc2)c(=O)c1C(C[N+](=O)[O-])c1ccc(Cl)cc1 (stereo not given)	none
CCOc1cc(CNc2ccc(N3CCCC3)cc2)cc(Cl)c1OC	none
COc1cc(CNc2ccc(N3CCOCC3)cc2)cc(Br)c1OC	Apaf1 activ -85 | Rh110 interf act inactive | Apaf-1 act conf2 inactive
COc1ccc(S(=O)(=O)Nc2cccc3c2O[C@H](CN(C)Cc2ccccc2)[C@@H](C)CN([C@H](C)CO)C3=O)cc1	none
CCc1nn(CCCC(=O)NCc2ccccc2Br)c(=O)c2cc3occc3n12	none
O=[N+]([O-])c1cncc([N+](=O)[O-])c1Nc1cccc(O)c1	Apaf1 activ -64 | Rh110 interf act inactive | Apaf-1 act conf2 inactive
CC(=O)c1ccc(NC(=O)CC2Nc3cccc4cccc(c34)NC2=O)cc1 (stereo not given)	none
O=C(NCCNc1ccc2ccccc2c1)c1cccn2c(=O)c3sccc3nc12	none
Nc1cc(N2CCCC2)c(Cl)cc1[N+](=O)[O-]	none
CCCCCc1ccc(OCCCC[n+]2cccc(C)c2)c(CCCCC)c1	none
O=C1c2c(O)ccc(O)c2C(=O)c2c(NCCNCCO)ccc(NCCNCCO)c21	none
Cc1ccc(CNC(=O)CN(C)S(=O)(=O)c2cnc[nH]2)cc1	Apaf1 activ -237.0 | Rh110 interf act inactive | Apaf-1 act conf2 inactive
CCOc1ccccc1N(CC(=O)Nc1ccc(S(=O)(=O)N2CCOCC2)cc1)S(=O)(=O)c1ccc(Cl)cc1	Apaf1 activ -68 | Rh110 interf act inactive | Apaf-1 act conf2 inactive
CC(C)[C@@H]1CN=C(N)N1C[C@@H]1CCCN1C[C@H](C)N1C[C@@H](Cc2ccccc2)N(CCc2ccc(Cl)c(Cl)c2)C1=N	none
CC1(C)Cc2c(sc3nc(N/N=C/c4ccccc4)[nH]c(=O)c23)CO1	Apaf1 activ -236 | Rh110 interf act inactive | Apaf-1 act conf2 inactive
COc1ccc(OC)c(NC(=O)CS(=O)(=O)Cc2nc(-c3ccccc3C)oc2C)c1	Apaf1 activ -50 | Rh110 interf act inactive | Apaf-1 act conf2 inactive
CCOC(=O)c1[nH]c2ccc(Br)cc2c1NC(=O)CCN1CCCC(C)C1 (stereo not given)	none
CNC(=O)NCC12CC3CC(CC(C3)C1)C2	Apaf1 activ -293 | Rh110 interf act inactive | Apaf-1 act conf2 inactive
CN(C)CCCNC(=O)C(=O)NCC1OCCN1S(=O)(=O)c1cccs1 (stereo not given)	none
COc1ccc(C(CNC(=O)COc2c(C)cc(C)cc2C)N2CCOCC2)cc1 (stereo not given)	none
COc1cccc(/C=N/NC(=O)NC23CC4CC(CC(C4)C2)C3)c1O	none
COCCn1c(N)c(C(=O)NCc2cccs2)c2nc3ccccc3nc21	none
CCOc1cc(C(=S)N2CCOCC2)ccc1OS(=O)(=O)c1ccc(OC)cc1	Apaf1 activ -55 | Rh110 interf act inactive | Apaf-1 act conf2 inactive

Screens as filed in PubChem.
